Measured values as given in ChEMBL document CHEMBL2086289, “Anti-HIV activity of semisynthetic derivatives of andrographolide and computational study of HIV-1 gp120 protein binding” (Eur J Med Chem, 2012).
Calls of active or inactive are those of the source. The calls are words filed in the database; no cut-off is given here.

Legend:
[1] = Therapeutic index, ratio of CC50 for human TZM-bl cells to IC50 for HIV1; type: cell-based; settings: read-out: Ratio CC50/IC50
Method in brief: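 Ratio of CC50 from the 48 h MTT assay in TZM-bl cells to IC50 from the NL4.3 luciferase infectivity assay in TZM-bl cells.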

[2] = test system: Human immunodeficiency virus 1; assay: Antiviral activity against HIV1 in human TZM-bl cells assessed as viral infectivity by luciferase assay; type: functional, organism-based; settings: Human immunodeficiency virus 1, TZM-bl
Method in brief: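 TZM-bl cells seeded at 4.0 × 10⁴/well and held overnight. CXCR4-tropic HIV-1 NL4.3 (MOI 0.05) was pre-incubated with compound or solvent for 1 h at 37 °C, then added in duplicate for 4 h and washed off. Cells got fresh medium with compound for 48 h, then lysis and luciferase chemiluminescence. AZT served as positive control. IC50 is the concentration giving 50% inhibition of infection versus infected untreated cells.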

[3] = Cytotoxicity against human TZM-bl cells after 48 hrs by MTT assay; type: cell-based
Method in brief: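 TZM-bl cells seeded at 6.0 × 10³/well and incubated 24 h at 37 °C, 5% CO₂. They were then exposed to four compound concentrations (4, 20, 100, 500) or solvent for 48 h. MTT was added for 4 h at 37 °C, followed by overnight solubilization in SDS/DMF/PBS. Absorbance read at 570 nm with a 690 nm reference. Viability was scored relative to untreated cells, and CC50 came from nonlinear curve fitting.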

[4] = (§1) Inhibition of HIV1 gp120 expressed in human HL2/3 cells assessed as compound-treated HL2/3 cell fusion to human TZM-bl cells after 48 hrs by luciferase assay; type: cell-based, Human immunodeficiency virus 1
Method in brief: (§2)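 Either HL2/3 cells (HeLa-derived, expressing HIV-1 HxB2 Env plus Tat, Gag, Rev and Nef; G418-maintained) or TZM-bl cells were pre-treated with compound, then washed. Treated cells were co-cultured with the untreated partner line at 1:1 (1.0 × 10⁵ cells/well) for 48 h at 37 °C, 5% CO₂. Luciferase activity was measured and inhibition scored relative to no-compound co-cultures, with Bicyclam as reference. IC50 is the concentration giving 50% inhibition of luciferase expression.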

[5] = Inhibition of HIV1 gp120 expressed in human HL2/3 cells assessed as Hl2/3 cell fusion to compound-treated human TZM-bl cells after 48 hrs by luciferase assay; type: cell-based, Human immunodeficiency virus 1; method in brief: as §2
[6] = target: Human immunodeficiency virus type 1 reverse transcriptase (Human immunodeficiency virus 1) (UniProt Q72547); assay: Inhibition of HIV1 reverse transcriptase at 50 uM by ELISA
Method in brief: (§3)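 Single-concentration screens run with commercial kits per the manufacturers' protocols. RT was measured by ELISA kit, with nevirapine 1 mM as positive control. HIV-1 protease was measured by a protease assay kit, with saquinavir 1 mM as positive control.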

TZM-bl = assay: as §1; type: cell-based; settings: Human immunodeficiency virus 1; method in brief: as §2
[7] = test system: Human immunodeficiency virus 1; assay: Antiviral activity against HIV1 assessed as inhibition of syncytia formation; type: functional, organism-based
[8] = target: Protease (Human immunodeficiency virus 1) (UniProt Q9YQ12); assay: Inhibition of HIV1 protease at 50 uM by ELISA; method in brief: as §3
Chain of Protease (Human immunodeficiency virus 1) (Q9YQ12 as listed by the source): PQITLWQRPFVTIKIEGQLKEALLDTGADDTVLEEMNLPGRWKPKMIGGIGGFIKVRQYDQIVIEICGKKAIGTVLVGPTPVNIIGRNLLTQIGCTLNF

[9] = Human immunodeficiency virus 1, TZM-bl, 48 h, read-out: IC50

| IC50 ([2]; read-out: IC50) [µM] | IC50 ([2]; read-out: pIC50 (converted)) [µM] | IC50 ([4]; tzm-bl) | IC50 [5, 9] [µM] | inhibition [6] | IC50 [4, 9] [µM] | IC50 ([5]; tzm-bl) | inhibition [8] | Structure (SMILES) | selectivity ratio [1] | CC50 at 48 h [3] [µM] | inhibition (TZM-bl) | inhibition [7] |
| --- | --- | --- | --- | --- | --- | --- | --- | --- | --- | --- | --- | --- |
| 2.08 | 2.09 |  |  |  |  |  |  | C=C1CC[C@@H]2[C@](C)(COC(=O)NS(=O)(=O)c3ccc(C)cc3)[C@H](O)CC[C@@]2(C)[C@@H]1C/C=C1/C(=O)OC[C@H]1O | 978 | 2040 |  |  |
| 84.2 | 85.1 |  |  |  |  |  |  | C=C1CC[C@@H]2[C@](C)(CO)[C@H](O)CC[C@@]2(C)[C@@H]1C/C=C1/C(=O)OC[C@H]1OC(=O)c1ccccc1O | 12 | 1080 |  |  |
|  |  | Not Active | 1.6 |  |  |  |  | Br.c1cc(CN2CCCNCCNCCCNCC2)ccc1CN1CCCNCCNCCCNCC1 |  |  |  |  |
| 0.83 | 0.832 |  |  | inactive | 1.1 | Not Active | inactive | C=C1CC[C@@H]2[C@](C)(CO)[C@H](O)CC[C@@]2(C)[C@@H]1C/C=C1/C(=O)OC[C@H]1OC(=O)c1ccc(Cl)nc1Cl | 12500 | 10400 | Dose-dependent effect | Active |
| 2.75 | 2.75 |  |  |  |  |  |  | C=C1CC[C@@H]2[C@]3(C)COC(c4ccc5c(c4)OCO5)O[C@@H]3CC[C@@]2(C)[C@@H]1C/C=C1/C(=O)OC[C@H]1O (some centres not stated) | 599 | 1650 |  |  |
| 9.94 | 10 |  |  |  |  |  |  | C=C1CC[C@@H]2[C@]3(C)COC(c4ccc(Cl)cc4)O[C@@H]3CC[C@@]2(C)[C@@H]1C/C=C1/C(=O)OC[C@H]1O (some centres not stated) | 44 | 440 |  |  |
| 2.1 | 2.09 |  |  |  |  |  |  | C=C1CC[C@@H]2[C@]3(C)COC(c4ccc(O)cc4)O[C@@H]3CC[C@@]2(C)[C@@H]1C/C=C1/C(=O)OC[C@H]1O (some centres not stated) | 24 | 50 |  |  |
| 0.59 | 0.589 |  |  | inactive | 1.7 | Not Active | inactive | C=C1CC[C@@H]2[C@](C)(CO)[C@H](O)CC[C@@]2(C)[C@@H]1C/C=C1/C(=O)OC[C@H]1O [ANDROGRAPHOLIDE] | 2880 | 1700 | Dose-dependent effect | Active |
| 1.09 | 1.1 |  |  |  |  |  |  | C=C1CC[C@@H]2[C@]3(C)COC(c4ccc(O)cc4O)O[C@@H]3CC[C@@]2(C)[C@@H]1C/C=C1/C(=O)OC[C@H]1O (some centres not stated) | 164 | 179 |  |  |
| 0.51 | 0.513 |  |  | inactive | 1.6 | Not Active | inactive | C=C1CC[C@@H]2[C@]3(C)COC(c4cccc([N+](=O)[O-])c4)O[C@@H]3CC[C@@]2(C)[C@@H]1C/C=C1/C(=O)OC[C@H]1O (some centres not stated) | 1460 | 745 | Dose-dependent effect | Active |
| 6.09 | 6.03 |  |  |  |  |  |  | C=C1CC[C@@H]2[C@]3(C)COC(c4ccc(O)c(OC)c4)O[C@@H]3CC[C@@]2(C)[C@@H]1C/C=C1/C(=O)OC[C@H]1O (some centres not stated) | 10 | 59 |  |  |

| Structure (SMILES) | IC50 ([2]; read-out: IC50) [µM] | IC50 ([2]; read-out: pIC50 (converted)) [µM] | IC50 ([4]; tzm-bl) | IC50 [5, 9] [µM] | inhibition [6] | IC50 [4, 9] [µM] | IC50 ([5]; tzm-bl) | inhibition [8] | selectivity ratio [1] | CC50 at 48 h [3] [µM] | inhibition (TZM-bl) | inhibition [7] |
| --- | --- | --- | --- | --- | --- | --- | --- | --- | --- | --- | --- | --- |
| C=C(C)[C@@H]1CC[C@]2(C(=O)NCCCCCCCC(=O)N[C@@H](CC(C)C)[C@H](O)CC(=O)O)CC[C@]3(C)[C@H](CC[C@@H]4[C@@]5(C)CC[C@H](O)C(C)(C)[C@@H]5CC[C@]43C)[C@@H]12 | 0.1 | 0.1 |  |  |  |  |  |  |  |  |  |  |
